Experimental data reported in PMC2873069 (The journal of maternal-fetal & neonatal medicine : the …, 2010).
Entries after “also recorded” stand apart in the source; their conditions may differ. Where two headings read alike, the source gives them in different places.

Experiments:
[1] = cited from earlier work; for pharmacologic activity: hepatic metabolites
[2] = cited from earlier work
[3] = system: term human placental lobule; assay type: in vitro ADME; settings: for fetal/maternal concentration ratio: HSA 30 mg/ml
[4] = system: perfused placental tissue; assay: Effect of bupropion on placental tissue viability; design: species or system human; settings: for effect on placental viability and functional parameters: 150 ng/ml and 450 ng/ml bupropion
[5] = system: placental tissue enzymes; assay: Metabolism of bupropion by placental tissue during perfusion; settings: end of 4 hours of perfusion
[6] = assay type: physicochemical
Summary of the method: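 Test compound as the [3H] form recirculated for 4 h through the closed perfusion circuit (glassware, teflon tubing, tygon peristaltic-pump tubing) without placenta, in M199 with dextran 40, heparin, gentamicin, sulfamethoxazole and trimethoprim at 37 °C. Run without and with human serum albumin at 30 mg/mL. Loss of radiolabel from the medium was tracked over 4 h.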

[7] = end of 4-hour perfusion, independent of initial concentration
[8] = bupropion 150 ng/mL, 4 hours of perfusion
[9] = bupropion 450 ng/mL, 4 hours of perfusion

CC(NC(C)(C)C)C(O)c1cccc(Cl)c1 (centres unmarked) [erythrohydrobupropion]
pharmacologic activity [1]: very low activity

C[C@H]1NC(C)(C)CO[C@]1(O)c1cccc(Cl)c1 [hydroxybupropion]
pharmacologic activity relative to the parent compound ([1]; hepatic metabolite): ~50%

CC(NC(C)(C)C)C(=O)c1cccc(Cl)c1 (centres unmarked) [bupropion]
octanol/water partition coefficient ([2]; no reference given): 3.21 | pKa ([2]; no reference given): 7.6 | decline in concentration in the maternal circuit (shape) ([3]; 150 ng/ml, 4 hours): biphasic | time at which equilibrium was achieved in the fetal circuit ([3]; 150 ng/ml, from time 0): 180 min | fetal circuit concentration as % of initial concentration ([3]; 450 ng/ml, end of 4 hours): 23 ± 2% | fetal/maternal concentration ratio ([3]; bupropion 150 ng/ml in maternal circuit, end of 4-hour perfusion): 1.07 ± 0.22 | fetal/maternal concentration ratio ([3]; bupropion 450 ng/ml in maternal circuit, end of 4-hour perfusion): 1.00 ± 0.14 | fraction of drug remaining in the maternal circuit [3, 7]: 32 ± 5% | fraction of drug retained by placental tissue [3, 7]: 48 ± 6% | concentration in the fetal circuit at the end of the experiment ([3]; initial maternal concentration 150 ng/ml, 4 hours): 35 ± 4 ng/mL | concentration in the fetal circuit at the end of the experiment ([3]; initial maternal concentration 450 ng/ml, 4 hours): 104 ng/mL | effect on placental viability and functional parameters [4]: did not affect; also recorded: do not adversely affect | O2 consumption, % of control period [4, 8]: 114 ± 37% | O2 consumption, experimental period [4, 8]: 6.6 ± 1.6 mL/min/kg | O2 transfer, % control period [4, 8]: 56 ± 21% | O2 transfer, experimental period [4, 8]: 0.22 ± 0.1 mL/min/kg | O2 consumption, % of control period [4, 9]: 98 + 38% | O2 consumption, experimental period [4, 9]: 3.7 + 1.2 mL/min kg | O2 transfer, % control period [4, 9]: 43 + 16% | release of hCG at the end of the experimental period (control period = 100%) ([4]; bupropion transfused in presence of HSA): 94 ± 12%

C[C@H](NC(C)(C)C)[C@@H](O)c1cccc(Cl)c1 [threohydrobupropion]
ratio of metabolite to parent drug in placental tissue [5]: 0.06 | ratio of metabolite to parent drug in the fetal circuit [5]: 0.07 | ratio of metabolite to parent drug in the maternal circuit [5]: 0.08 | pharmacologic activity [1]: very low activity | effect on placental viability and functional parameters [4]: do not adversely affect

[^3H]-bupropion
binding to glassware and teflon tubing ([6]; 4 hours recirculation in absence of placenta): negligible | decline of initial amount in the medium ([6]; 4 hours recirculation in absence of placenta, no HSA): 40% | reduction of binding to tygon tubing ([6]; after addition of 30 mg/mL HSA to the perfusion medium): 25%

Cc1cc(=O)n(-c2ccccc2)n1C [AP, antipyrine]
binding to plasma proteins and human serum albumin [2]: minimal binding | transplacental transfer to the fetal circuit ([3]; antipyrine 20 μg/mL co-transfused marker, 4 hours): approximately 50%
